Laboratory results taken from ChEMBL document CHEMBL5356931, “Medicinal chemistry approaches to target the MNK-eIF4E axis in cancer” (RSC Med Chem, 2023).
Values after ≈ are worked out from the molar mass of the structure shown.

Columns and labels:
[1] = target: Vascular endothelial growth factor receptor 2 (Homo sapiens, UniProt P35968); experiment: Inhibition of VEGFR2 (unknown origin)
[2] = target: T1, Receptor-type tyrosine-protein kinase FLT3 (Homo sapiens, UniProt P36888); experiment: Inhibition of FLT3 (unknown origin)
T1 sequence (P36888 whole entry): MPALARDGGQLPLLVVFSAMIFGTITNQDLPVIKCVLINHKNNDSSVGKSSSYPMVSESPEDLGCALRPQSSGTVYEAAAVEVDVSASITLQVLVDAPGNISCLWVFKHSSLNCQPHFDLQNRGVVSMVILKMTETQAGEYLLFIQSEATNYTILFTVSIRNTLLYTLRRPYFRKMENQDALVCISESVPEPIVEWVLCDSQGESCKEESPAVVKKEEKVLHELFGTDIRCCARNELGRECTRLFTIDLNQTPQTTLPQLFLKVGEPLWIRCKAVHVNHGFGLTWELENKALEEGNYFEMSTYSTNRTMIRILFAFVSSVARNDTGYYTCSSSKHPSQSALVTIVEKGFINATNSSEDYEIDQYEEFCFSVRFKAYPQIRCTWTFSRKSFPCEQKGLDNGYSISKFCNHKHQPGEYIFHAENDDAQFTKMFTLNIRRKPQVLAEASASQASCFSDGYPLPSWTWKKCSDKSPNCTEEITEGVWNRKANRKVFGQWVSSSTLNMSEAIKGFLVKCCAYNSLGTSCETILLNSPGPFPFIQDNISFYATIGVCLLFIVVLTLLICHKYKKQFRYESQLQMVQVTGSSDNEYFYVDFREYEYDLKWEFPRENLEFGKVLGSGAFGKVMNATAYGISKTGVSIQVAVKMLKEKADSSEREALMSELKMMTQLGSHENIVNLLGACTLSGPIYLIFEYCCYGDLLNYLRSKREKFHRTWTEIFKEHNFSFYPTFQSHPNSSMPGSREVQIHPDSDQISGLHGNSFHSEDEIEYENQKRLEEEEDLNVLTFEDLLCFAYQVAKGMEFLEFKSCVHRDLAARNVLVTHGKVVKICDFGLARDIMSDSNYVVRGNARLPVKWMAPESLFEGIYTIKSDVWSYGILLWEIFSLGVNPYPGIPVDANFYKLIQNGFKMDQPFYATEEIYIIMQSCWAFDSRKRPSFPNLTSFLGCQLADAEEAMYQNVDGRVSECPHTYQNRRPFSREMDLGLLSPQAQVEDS

[3] = target: T2, Tyrosine-protein kinase ABL1 (Homo sapiens, UniProt P00519); experiment: Inhibition of ABL1 (unknown origin) relative to control; conditions: concentration not given here
T2 sequence (P00519 whole entry): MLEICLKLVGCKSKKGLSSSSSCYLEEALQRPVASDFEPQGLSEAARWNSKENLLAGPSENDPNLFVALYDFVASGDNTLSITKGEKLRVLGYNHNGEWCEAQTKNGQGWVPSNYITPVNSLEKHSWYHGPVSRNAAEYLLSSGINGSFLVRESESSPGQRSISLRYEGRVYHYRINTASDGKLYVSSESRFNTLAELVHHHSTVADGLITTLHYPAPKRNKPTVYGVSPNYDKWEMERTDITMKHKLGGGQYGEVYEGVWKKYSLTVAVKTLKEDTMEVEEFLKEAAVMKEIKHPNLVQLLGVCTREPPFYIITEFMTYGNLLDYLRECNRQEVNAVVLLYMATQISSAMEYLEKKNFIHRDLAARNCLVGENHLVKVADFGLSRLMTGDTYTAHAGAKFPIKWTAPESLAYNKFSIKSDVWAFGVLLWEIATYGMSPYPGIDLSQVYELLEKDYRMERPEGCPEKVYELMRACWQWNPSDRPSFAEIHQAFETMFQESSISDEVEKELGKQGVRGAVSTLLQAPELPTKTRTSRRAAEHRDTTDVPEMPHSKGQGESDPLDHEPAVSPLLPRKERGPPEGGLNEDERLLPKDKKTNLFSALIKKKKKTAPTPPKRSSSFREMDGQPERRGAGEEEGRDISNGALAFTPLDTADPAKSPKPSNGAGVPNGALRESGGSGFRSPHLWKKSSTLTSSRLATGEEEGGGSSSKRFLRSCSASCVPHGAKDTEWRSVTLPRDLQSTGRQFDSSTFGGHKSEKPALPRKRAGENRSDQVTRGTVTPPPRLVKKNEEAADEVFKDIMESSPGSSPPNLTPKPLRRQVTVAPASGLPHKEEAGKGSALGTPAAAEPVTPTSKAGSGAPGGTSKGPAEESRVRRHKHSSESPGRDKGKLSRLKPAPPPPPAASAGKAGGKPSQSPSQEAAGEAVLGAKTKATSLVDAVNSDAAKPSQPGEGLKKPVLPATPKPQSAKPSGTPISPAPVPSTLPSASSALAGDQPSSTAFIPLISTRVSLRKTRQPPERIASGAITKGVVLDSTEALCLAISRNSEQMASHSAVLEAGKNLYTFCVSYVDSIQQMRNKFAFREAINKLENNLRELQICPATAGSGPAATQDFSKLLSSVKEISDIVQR

[4] = target: Proto-oncogene tyrosine-protein kinase receptor Ret (Homo sapiens, UniProt P07949); experiment: Inhibition of RET (unknown origin)
Sequence of Proto-oncogene tyrosine-protein kinase receptor Ret (P07949 whole entry): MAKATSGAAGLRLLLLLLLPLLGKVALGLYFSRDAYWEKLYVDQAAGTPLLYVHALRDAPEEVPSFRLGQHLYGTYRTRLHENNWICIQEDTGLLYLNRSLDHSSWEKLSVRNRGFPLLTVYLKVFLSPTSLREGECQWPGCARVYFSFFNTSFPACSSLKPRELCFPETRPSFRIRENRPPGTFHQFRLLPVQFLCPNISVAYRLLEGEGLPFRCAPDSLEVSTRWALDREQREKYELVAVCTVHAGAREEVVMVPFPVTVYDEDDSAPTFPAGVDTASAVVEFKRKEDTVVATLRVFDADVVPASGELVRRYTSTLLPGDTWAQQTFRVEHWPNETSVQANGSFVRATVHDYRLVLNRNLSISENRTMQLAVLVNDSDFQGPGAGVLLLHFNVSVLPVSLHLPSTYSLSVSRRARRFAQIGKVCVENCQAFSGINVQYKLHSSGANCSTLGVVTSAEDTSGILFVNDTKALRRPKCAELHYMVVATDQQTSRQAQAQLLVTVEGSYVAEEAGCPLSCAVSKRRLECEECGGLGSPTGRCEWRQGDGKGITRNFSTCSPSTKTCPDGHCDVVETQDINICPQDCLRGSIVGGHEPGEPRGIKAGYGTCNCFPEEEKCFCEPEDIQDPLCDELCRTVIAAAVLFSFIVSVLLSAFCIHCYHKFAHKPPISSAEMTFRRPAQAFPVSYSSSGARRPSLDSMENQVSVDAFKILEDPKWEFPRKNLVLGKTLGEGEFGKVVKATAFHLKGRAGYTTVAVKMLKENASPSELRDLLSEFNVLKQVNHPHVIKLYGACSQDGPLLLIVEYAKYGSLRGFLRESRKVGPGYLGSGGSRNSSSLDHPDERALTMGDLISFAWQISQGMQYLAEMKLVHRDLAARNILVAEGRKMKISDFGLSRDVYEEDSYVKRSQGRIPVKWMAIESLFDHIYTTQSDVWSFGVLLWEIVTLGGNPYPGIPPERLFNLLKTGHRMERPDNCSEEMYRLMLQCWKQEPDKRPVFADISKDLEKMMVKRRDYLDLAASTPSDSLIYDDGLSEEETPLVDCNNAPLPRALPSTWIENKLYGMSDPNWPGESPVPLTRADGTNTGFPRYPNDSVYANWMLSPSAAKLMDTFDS

[5] = target: T3, Eukaryotic translation initiation factor 4E (Homo sapiens, UniProt P06730); experiment: Inhibition of eIF4E phosphorylation in human HeLa cells; type: cell-based
T3 sequence (P06730 whole entry): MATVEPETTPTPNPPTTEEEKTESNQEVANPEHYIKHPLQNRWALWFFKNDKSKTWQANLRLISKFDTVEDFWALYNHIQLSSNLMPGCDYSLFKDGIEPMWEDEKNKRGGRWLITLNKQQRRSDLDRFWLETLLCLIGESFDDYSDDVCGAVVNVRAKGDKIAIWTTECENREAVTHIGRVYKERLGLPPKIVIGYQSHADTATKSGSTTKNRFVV

[6] = target: MAP kinase-interacting serine/threonine-protein kinase 1 (Homo sapiens) (UniProt Q9BUB5); experiment: Inhibition of MNK1 (unknown origin) relative to control; conditions: concentration not given here
Sequence of MAP kinase-interacting serine/threonine-protein kinase 1 (Homo sapiens) (Q9BUB5 whole entry, looked up): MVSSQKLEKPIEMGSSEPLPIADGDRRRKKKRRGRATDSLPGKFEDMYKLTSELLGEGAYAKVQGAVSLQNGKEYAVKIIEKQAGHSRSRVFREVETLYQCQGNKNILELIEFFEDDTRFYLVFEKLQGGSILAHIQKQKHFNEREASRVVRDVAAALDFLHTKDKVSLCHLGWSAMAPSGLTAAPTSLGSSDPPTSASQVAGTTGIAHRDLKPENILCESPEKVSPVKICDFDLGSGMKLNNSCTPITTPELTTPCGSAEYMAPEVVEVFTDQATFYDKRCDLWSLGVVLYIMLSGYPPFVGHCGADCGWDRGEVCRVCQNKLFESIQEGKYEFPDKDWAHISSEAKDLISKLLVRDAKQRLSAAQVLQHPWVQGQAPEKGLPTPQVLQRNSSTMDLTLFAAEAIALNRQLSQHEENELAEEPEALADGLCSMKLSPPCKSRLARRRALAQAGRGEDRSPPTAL

[7] = Solubility of compound at pH 7.4; type: physicochemical; conditions: buffer
[8] = Drug exposure in mouse at 5 mg/kg,po; type: ADME, organism-based; set-up: dose 5 mg/kg, route po; conditions: in vivo
Summary of the method: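 Mice received a single oral dose of 5 mg kg⁻¹. Exposure was described by oral bioavailability F (%), Cmax (ng mL⁻¹) and AUC0−t (last) (ng h mL⁻¹).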

[9] = Solubility of the compound; type: physicochemical
[10] = target: T2, Tyrosine-protein kinase ABL1; experiment: Inhibition of ABL1 (unknown origin)
[11] = target: T3, Eukaryotic translation initiation factor 4E; experiment: Binding affinity to eIF4E (unknown origin) assessed as dissociation constant
[12] = Half life in CD-1 mouse at 5 mg/kg, iv; type: ADME, organism-based, CD1; conditions: in vivo
K562 [13] = experiment: animal or person; conditions: Mus musculus, K562, read-out: TGI
K562 [14] = experiment: animal or person; conditions: Mus musculus, K562, read-out: TGI; remark: listed apart in the source
[15] = target: MAP kinase-interacting serine/threonine-protein kinase 2 (Homo sapiens, UniProt Q9HBH9); experiment: Inhibition of MNK2 (unknown origin)
Sequence of MAP kinase-interacting serine/threonine-protein kinase 2 (Q9HBH9 whole entry): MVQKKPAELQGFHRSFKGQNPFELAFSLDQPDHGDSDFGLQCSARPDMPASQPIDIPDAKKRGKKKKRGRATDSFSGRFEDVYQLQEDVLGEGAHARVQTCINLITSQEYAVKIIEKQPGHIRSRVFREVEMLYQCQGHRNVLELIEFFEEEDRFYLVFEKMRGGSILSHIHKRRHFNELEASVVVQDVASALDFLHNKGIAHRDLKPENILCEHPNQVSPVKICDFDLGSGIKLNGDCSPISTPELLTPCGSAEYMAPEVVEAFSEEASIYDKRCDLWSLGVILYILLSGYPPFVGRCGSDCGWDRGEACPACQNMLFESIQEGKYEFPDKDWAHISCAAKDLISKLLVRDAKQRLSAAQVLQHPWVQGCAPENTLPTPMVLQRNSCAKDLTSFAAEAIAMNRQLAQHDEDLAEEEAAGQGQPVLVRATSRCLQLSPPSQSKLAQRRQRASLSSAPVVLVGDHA

Sequence of Vascular endothelial growth factor receptor 2 (P35968 whole entry): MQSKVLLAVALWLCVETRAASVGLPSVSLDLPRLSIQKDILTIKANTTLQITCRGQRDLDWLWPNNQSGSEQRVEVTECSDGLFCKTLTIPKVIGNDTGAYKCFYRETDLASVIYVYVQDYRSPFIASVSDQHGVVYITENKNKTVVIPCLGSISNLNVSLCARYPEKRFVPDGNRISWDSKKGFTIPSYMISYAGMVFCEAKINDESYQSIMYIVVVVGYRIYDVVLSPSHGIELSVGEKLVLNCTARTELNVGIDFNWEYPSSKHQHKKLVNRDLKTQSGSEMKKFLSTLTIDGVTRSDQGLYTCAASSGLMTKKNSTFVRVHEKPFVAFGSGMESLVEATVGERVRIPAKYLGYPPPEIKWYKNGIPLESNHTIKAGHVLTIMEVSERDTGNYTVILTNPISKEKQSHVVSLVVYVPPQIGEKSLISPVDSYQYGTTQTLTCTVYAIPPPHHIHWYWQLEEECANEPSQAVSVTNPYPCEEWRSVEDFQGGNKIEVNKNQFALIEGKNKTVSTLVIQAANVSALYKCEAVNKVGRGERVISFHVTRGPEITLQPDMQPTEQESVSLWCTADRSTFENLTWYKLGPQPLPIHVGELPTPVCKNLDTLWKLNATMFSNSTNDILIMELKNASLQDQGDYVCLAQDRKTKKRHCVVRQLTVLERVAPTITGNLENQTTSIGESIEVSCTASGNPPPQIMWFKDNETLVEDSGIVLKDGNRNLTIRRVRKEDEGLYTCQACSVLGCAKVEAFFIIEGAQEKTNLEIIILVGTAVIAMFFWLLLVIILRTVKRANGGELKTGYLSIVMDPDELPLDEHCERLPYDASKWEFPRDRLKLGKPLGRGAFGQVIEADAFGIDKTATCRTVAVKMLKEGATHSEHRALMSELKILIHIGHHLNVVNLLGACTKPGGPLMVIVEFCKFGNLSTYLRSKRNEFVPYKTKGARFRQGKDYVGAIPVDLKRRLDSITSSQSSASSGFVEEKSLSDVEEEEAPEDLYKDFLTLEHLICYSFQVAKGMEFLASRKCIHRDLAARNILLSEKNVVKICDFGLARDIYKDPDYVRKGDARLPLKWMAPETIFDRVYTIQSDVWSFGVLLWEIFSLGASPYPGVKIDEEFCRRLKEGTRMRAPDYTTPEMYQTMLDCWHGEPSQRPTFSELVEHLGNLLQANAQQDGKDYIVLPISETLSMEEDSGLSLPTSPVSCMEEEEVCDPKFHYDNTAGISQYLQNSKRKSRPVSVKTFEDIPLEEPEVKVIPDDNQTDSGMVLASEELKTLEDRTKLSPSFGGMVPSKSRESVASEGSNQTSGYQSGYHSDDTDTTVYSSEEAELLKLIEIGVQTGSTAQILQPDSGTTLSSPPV

`CN1CCN(Cc2ccc(NC(=O)CNc3ccc(-c4ccc(NC(=O)C5CC5)nc4)cc3F)cc2C(F)(F)F)CC1` showed an IC50 [1] of under 24 nM, an IC50 [2] of under 24 nM and an inhibition [3] of over 90%. For the same compound, the IC50 [4] was under 24 nM, the IC50 [5] was 280 nM and the inhibition [6] was over 90%.

In the case of `CC(C)Oc1cc(-c2cccnc2)ccc1C(N)=O`, the solubility [7] is reported as 45 µg/mL (≈ 176 µM).

For `CC(C)Oc1cc(-c2cncc(-c3cnn(C4COC4)c3)c2)ccc1C(N)=O`, the AUC [8] was 2080 ng·h/mL, the IC50 [5] was 200 nM and the inhibition [6] was over 90%.

In the case of `CN1CCN(C(=O)c2ccc(-c3cn4c(-c5ccc(O)cc5)cnc4cn3)cc2)CC1`, the solubility [9] is reported as 144 µg/mL (≈ 348 µM).

Compound `CCN1CCN(Cc2ccc(NC(=O)COc3ccc(-c4cccnc4)cc3)cc2C(F)(F)F)CC1` has an IC50 [10] of over 10000 nM.

In the case of `NC(=O)c1ncn([C@@H]2O[C@H](CO)[C@@H](O)[C@H]2O)n1` [RIBAVIRIN], the Kd [11] is reported as 8400 nM.

Compound `CCN1CCN(Cc2ccc(NC(=O)CNc3ccc(-c4ccc(NC(=O)C5CC5)nc4)cc3)cc2C(F)(F)F)CC1` has an IC50 [1] of under 24 nM, a half-life [12] of 2.1 h and an IC50 [2] of under 24 nM. It also gave an IC50 [4] of under 24 nM.

Compound `N#Cc1ccc(-c2cnc3ccc(-c4ccc(C(=O)N5CCOCC5)cc4)cn23)cc1` [TINODASERTIB] has an inhibition in vivo at 25 mg/kg (K562 [13]) of 107% and an inhibition in vivo at 50 mg/kg (K562 [14]) of 110%.

Work on `CN1CCN(C(=O)c2ccc(-c3cn4c(-c5ccc(C(=O)NO)cc5)cnc4cn3)cc2)CC1` yielded an IC50 [15] of 30 nM.

With `CN1CCN(C(=O)c2ccc(-c3ccc4ncc(-c5ccc(C#N)cc5)n4n3)cc2)CC1` the IC50 [15] was 30 nM.

`O=C(c1ccc(-c2cn3c(-c4ccc(O)cc4)cnc3cn2)cc1)N1CCOCC1` showed a solubility [9] of 11.5 µg/mL (≈ 28.7 µM).

With `CCN1CCN(Cc2ccc(NC(=O)CNc3ccc(-c4cccnc4)cc3)cc2C(F)(F)F)CC1` the IC50 [10] was over 10000 nM.

In the case of `CC(=O)N1CCN(C(=O)c2ccc(-c3cn4c(-c5ccc(O)cc5)cnc4cn3)cc2)CC1`, the solubility [9] is reported as 144 µg/mL (≈ 326 µM).
